Activity calls are given as the source filed them. The calls are words filed in the database; no cut-off is given here.

Our source for the IC50 and Activity values is ChEMBL document CHEMBL1157783, “Synthesis, characterization and vasculoprotective effects of nitric oxide-donating derivatives of chrysin” (Bioorg Med Chem, 2010).

Series [1] concerns the target Aldo-keto reductase family 1 member B1 (Bos taurus, UniProt P16116). The series is described as follows: Inhibition of aldose reductase from calf lense by AR assay.
A short description of series [2]: Inhibition of advanced glycation end product formation in phosphate buffered saline at pH 7.4 after 14 days by fluorospectrophotometry in presence of bovine serum albumin. It is filed as physicochemical.
A further series concerns HepG2. The series is described as follows: Increase in glucose consumption in human HepG2 cells at 10 umol/L after 24 hrs by enzymatic method relative to control blank. It is filed as functional, cell-based. In a few lines:
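HepG2 cells in high-glucose DMEM with 10% FBS, grown to 80–90% confluence, switched to DMEM with 1% FBS for 12 h, then treated 24 h in the same medium. Medium glucose measured enzymatically with a kit. Consumption taken as blank-well glucose minus remaining glucose, then adjusted for cell number by MTT. Vehicle 0.1% DMSO; mean S.D., n = 3.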

A short description of series [3]: Induction of NO release in phosphate buffered saline of pH 7.4 at 100 uM after 1 hr by Griess assay in presence of L-cysteine. It is filed as physicochemical. To be noted: buffer, pH 7.4, 1 h. The gist of the method:
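Incubated 1 h at 37 °C in PBS pH 7.4 with L-cysteine. Reaction mixture treated with Griess reagent (sulfanilamide, N-naphthylethylenediamine dihydrochloride, phosphoric acid) for 10 min at room temperature, then absorbance read at 540 nm. Expressed as percent of a theoretical maximum of 1 mol NO per mol compound. Sodium nitroprusside as positive control.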
For orientation: The Griess reaction detects nitrite, a stable product of nitric oxide.

For the compound `O=c1cc(-c2ccccc2)oc2cc(O)cc(O)c12` [CHRYSIN], the IC50 in series [1] is 7.79 µM; in series [2], 63.5 µM. In addition, in the series with HepG2, the result was inactive.
On to `CC(=O)Oc1cc(OCCO[N+](=O)[O-])cc2oc(-c3ccccc3)cc(=O)c12`, for which the values for the 50% inhibitory concentration (IC50) in series [1] and in series [2] were 0.86 µM and not below 300 µM, respectively. Also, the Activity in series [3] was determined as 1.68%.
Take `O=C(CCCCCCO[N+](=O)[O-])OCOc1cc(O)c2c(=O)cc(-c3ccccc3)oc2c1`: the IC50 in series [1] turned out to be 0.21 µM; in series [2], 138 µM. Further, in the series with HepG2, the outcome was Active. In addition, in series [3], the Activity was determined as 1.38%.
With `CC(=O)Oc1cc(OCCCCO[N+](=O)[O-])cc2oc(-c3ccccc3)cc(=O)c12`, the results for the IC50 in series [1] and in series [2] were 0.39 µM and not below 300 µM, respectively. The Activity in series [3] was found to be 1.48%.
The matching figures for `O=C(CCO[N+](=O)[O-])OCOc1cc(O)c2c(=O)cc(-c3ccccc3)oc2c1`: 0.3 µM, 43.9 µM and 1.77%.
As for `O=c1cc(-c2ccccc2)oc2cc(OCCO[N+](=O)[O-])cc(O)c12`, the IC50 in series [1] is 0.49 µM; in series [2], not below 300 µM. In the series on HepG2, the result was Active. The Activity in series [3] is 1.67%.
In the case of `O=c1cc(-c2ccccc2)oc2cc(OCCCCCCO[N+](=O)[O-])cc(O)c12`, the values for the IC50 in series [1] and in series [2] were 0.71 µM and not below 300 µM, respectively. The result with HepG2 was Active. The Activity in series [3] stood at 1.21%.
As to `N=C(N)NN` [PIMAGEDINE], in series [2], the half-inhibitory concentration (IC50) came out at 826 µM.
Regarding `CC(=O)Oc1cc(OCCCCCCO[N+](=O)[O-])cc2oc(-c3ccccc3)cc(=O)c12`, the IC50 is 0.42 µM in series [1] and not below 300 µM in series [2]. Moreover, the Activity in series [3] stood at 1.43%.
For `O=c1cc(-c2ccccc2)oc2cc(OCCCCO[N+](=O)[O-])cc(O)c12`, the IC50 in series [1] stood at 0.29 µM; in series [2] it was 75.5 µM. Also, the outcome in the series with HepG2 was Active. In series [3], the Activity is on record as 1.43%.
Regarding `O=C(CCCCO[N+](=O)[O-])OCOc1cc(O)c2c(=O)cc(-c3ccccc3)oc2c1`, the IC50 was 0.13 µM in series [1] and 52.5 µM in series [2]. The result in the series with HepG2 was Active. The Activity in series [3] stood at 1.26%.

By IC50 is commonly meant the concentration that inhibits the measured activity by half.
